We go through 24 compounds from ChEMBL document CHEMBL4732057, “Design, synthesis and biological evaluation of second-generation benzoylpiperidine derivatives as reversible monoacylglycerol lipase (MAGL) inhibitors” (Eur J Med Chem, 2021).

One experiment concerns the target T1, Monoglyceride lipase (Homo sapiens, UniProt Q99685).
T1 sequence (Q99685 whole entry): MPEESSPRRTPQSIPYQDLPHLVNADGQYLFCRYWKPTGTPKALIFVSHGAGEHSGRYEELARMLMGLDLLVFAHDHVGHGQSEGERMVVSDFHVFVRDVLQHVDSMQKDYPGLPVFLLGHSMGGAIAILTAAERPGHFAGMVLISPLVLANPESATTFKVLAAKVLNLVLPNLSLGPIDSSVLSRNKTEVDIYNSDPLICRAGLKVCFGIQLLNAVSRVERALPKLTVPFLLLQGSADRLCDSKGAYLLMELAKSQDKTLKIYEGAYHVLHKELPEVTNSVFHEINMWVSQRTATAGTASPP
In words: Inhibition of human recombinant MAGL using 4-nitrophenylacetate as substrate incubated for 30 mins by microplate reader assay. In short, it runs like this: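 Human recombinant MAGL, 11 ng/well, in 10 mM Tris pH 7.2 with 1 mM EDTA and 0.1 mg/mL BSA, at room temperature. 4-NPA 133.3 µM stock added; enzyme added last. Absorbance at 405 nm after 30 min, minus a no-enzyme blank for each concentration. Sigmoidal fit; duplicates of three independent experiments.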

Experiment [1] in a line: Antiproliferative activity against human PDAC-3 cells assessed as inhibition of cell growth incubated for 72 hrs by SRB assay. The experiment is classed as functional, cell-based. The following applies: PDAC-3, 72 h. In short, it runs like this: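 Primary patient-derived PDAC-3 cells, cultured under 20 passages in RPMI-1640 with 10% NBCS. Compounds dissolved in DMSO and tested at 8 concentrations, 156.25 to 20 000 nM. Growth read by sulforhodamine-B assay.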
A general note: In SRB staining, fixed cells bind dye roughly in proportion to their protein.

A further experiment deals with OVCAR-3. Description: Antiproliferative activity against human OVCAR3 cells as reduction in cell growth measured after 96 hrs by Celltiter-glo luminescent assay. The experiment is classed as functional, cell-based. The following applies: OVCAR-3, 96 h. In short, it runs like this:
(§1)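 Cell lines kept at 37 °C, 5% CO2; 5 × 10^2 cells per well, compound added the day after seeding at 200 to 0.02 µM. Viability read after 96 h by CellTiter-Glo luminescence. IC50 from logistic dose-response curves, in triplicate; error bars are SD.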
For orientation: In ATP-based viability assays light output follows the ATP content of the culture.

Another experiment relates to HCT-116. In words: Antiproliferative activity against human HCT116 cells as reduction in cell growth measured after 96 hrs by Celltiter-glo luminescent assay. In kind it is functional, cell-based. The following applies: HCT-116, 96 h. The method in brief: as §1
The test system of the next experiment is SK-OV-3. In words: Antiproliferative activity against human SKOV3 cells as reduction in cell growth measured after 96 hrs by Celltiter-glo luminescent assay. The experiment is classed as functional, cell-based. The following applies: SK-OV-3, 96 h. In short, it runs like this: as §1
Another experiment deals with MDA-MB-231. Description: Antiproliferative activity against human MDA-MB-231 cells as reduction in cell growth measured after 96 hrs by Celltiter-glo luminescent assay. The experiment is classed as functional, cell-based. The following applies: MDA-MB-231, 96 h. In short, it runs like this: as §1
The subject of the next experiment is Caov-3 cell line. In words: Antiproliferative activity against human CAOV3 cells as reduction in cell growth measured after 96 hrs by Celltiter-glo luminescent assay. The experiment is classed as functional, cell-based. The following applies: Caov-3, 96 h. In short, it runs like this:
as §1

Experiment [2] is described as follows: Cytotoxicity against cancer-derived human organoids in HGSOC patient assessed as reduction in cell viability up to 100 uM measured after 96 hrs by Celltiter-glo luminescent assay. The experiment is classed as functional, Neoplasm. As to conditions: dose microM <=100. In short, it runs like this: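 Organoids from three HGSOC patients. Tissue digested with 2 mg/mL collagenase for 30 min, embedded in BME matrix and cultured. Treated at 100 µM, with carboplatin as positive control. Viability read by CellTiter-Glo luminescence.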

On to `O=C(c1ccc(-c2cn(-c3ccccc3)nn2)cc1)C1CCN(C(=O)c2cccc(O)c2)CC1`, for which the 50% inhibitory concentration (IC50) at Monoglyceride lipase is 1 µM.
On to `O=C(c1ccc(Oc2ccccc2)cc1)C1CCN(C(=O)c2cccc(O)c2)CC1`, for which the IC50 on Monoglyceride lipase came out at 0.278 µM.
Take `Cc1ccc(O)cc1C(=O)N1CCC(C(=O)c2ccc(C(C)C)cc2)CC1`: the IC50 on Monoglyceride lipase turned out to be 2.3 µM.
As for `CC(C)c1ccc(C(=O)C2CCN(C(=O)c3cc(O)c(F)cc3F)CC2)cc1`, on Monoglyceride lipase, the IC50 turned out to be 0.031 µM.
On to `Nc1ccn([C@@H]2O[C@H](CO)[C@@H](O)C2(F)F)c(=O)n1` [GEMCITABINE], for which the IC50 in experiment [1] was found to be 0.00554 µM.
With `CC(C)c1ccc(C(=O)C2CCN(C(=O)c3ccnc(O)c3)CC2)cc1`, on Monoglyceride lipase, the IC50 was > 10 µM.
On the same count and under the same terms, as for `O=C(c1ccc(S(=O)(=O)c2ccccc2)cc1)C1CCN(C(=O)c2cccc(O)c2)CC1`, the figure is 3.4 µM.
Take `COc1nn(-c2ccc(NC(=O)OCc3ccccc3)c(C)c2)c(=O)o1`: the IC50 with OVCAR-3 was 53 µM; in the experiment with HCT-116 it was 38 µM; at Monoglyceride lipase, 0.13 µM; in the experiment on SK-OV-3 it was 33 µM; in the experiment with MDA-MB-231, 83 µM; in the experiment on Caov-3 cell line, 95 µM. The “inhibition (INH)” value in experiment [2] was 50%.
As for `CC(C)c1ccc(C(=O)C2CCN(C(=O)c3cncc(O)c3)CC2)cc1`, the IC50 at Monoglyceride lipase amounted to 2 µM.
The same measure, in the same setting: for `CC(C)c1ccc(C(=O)C2CCN(C(=O)c3cc(O)ccc3[N+](=O)[O-])CC2)cc1` the value was 4.5 µM.
For the compound `O=C(c1ccc(C2CC2)cc1)C1CCN(C(=O)c2cccc(O)c2)CC1`, the IC50 at Monoglyceride lipase was 0.368 µM.
For the compound `O=C(c1ccc(Cc2ccccc2)cc1)C1CCN(C(=O)c2cccc(O)c2)CC1`, the IC50 at Monoglyceride lipase was found to be 0.078 µM.
On the same count and under the same terms, as for `O=C(c1ccc(Sc2ccccc2)cc1)C1CCN(C(=O)c2cccc(O)c2)CC1`, the figure is 0.074 µM; as for `O=C(c1ccc(C2CCCCC2)cc1)C1CCN(C(=O)c2cccc(O)c2)CC1`, 0.129 µM.
Same read-out and setting: as for `O=C(c1ccc(Nc2ccccc2)cc1)C1CCN(C(=O)c2cccc(O)c2)CC1`, the figure is 0.758 µM.
Regarding `CC(C)c1ccc(C(=O)C2CCN(C(=O)c3cccc(O)n3)CC2)cc1`, the IC50 on Monoglyceride lipase is > 10 µM.
For `CC(C)c1ccc(C(=O)C2CCN(C(=O)c3cc(O)ccc3N)CC2)cc1`, the IC50 at Monoglyceride lipase is > 10 µM.
Take `CC(C)c1ccc(C(=O)C2CCN(C(=O)c3cc(O)ccn3)CC2)cc1`: the IC50 on Monoglyceride lipase is > 10 µM.
Same read-out and setting: as for `O=C(c1ccc(-c2cn(Cc3ccccc3)nn2)cc1)C1CCN(C(=O)c2cccc(O)c2)CC1`, the figure is 4.4 µM.
Same read-out and setting: as for `CC(C)c1ccc(C(=O)C2CCN(C(=O)c3cccc(O)c3)CC2)cc1`, the figure is 0.142 µM; as for `CC(C)c1ccc(C(=O)C2CCN(C(=O)c3cc(O)ccc3F)CC2)cc1`, 0.081 µM.
For `O=C(c1ccc(-c2cn(CCCc3ccccc3)nn2)cc1)C1CCN(C(=O)c2cccc(O)c2)CC1`, at Monoglyceride lipase, the IC50 was 3.3 µM.
Same read-out and setting: as for `CC(C)c1ccc(C(=O)C2CCN(C(=O)c3cc(O)ccc3C(F)(F)F)CC2)cc1`, the figure is 8.2 µM; as for `O=C(c1ccc([S+]([O-])c2ccccc2)cc1)C1CCN(C(=O)c2cccc(O)c2)CC1` (stereo not given), 4.3 µM.

By IC50 is commonly meant the concentration at which inhibition is half-maximal.
